TRPML3 agonist = human mucolipin-3 channel agonism. Q8TDD5. HEK293 TRPML3-YFP, Fluo-8 calcium fluorescence; 100% = the carbachol control signal. activation, % at 3 µM. 0.29% of 220,000 active;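 active = activation above its plate's cutoff, the mean activation of the plate's test wells plus 3 SD, cut at about 12% in these data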
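system = HEK293 cells stably carrying human TRPML3-YFP | doses = one concentration, 3 µM nominal, 0.3% DMSO | timing = dye loading 1 h 37 °C then 30 min ambient, 125 s read | detection = Fluo-8 calcium dye fluorescence, ex 470-495, em 515-575 nm | benchmarks = high control carbachol 87 µM, low control DMSO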
V1aR counter = counter-screen for oxytocin receptor agonists: human V1a receptor agonists; P37288; CHO-V1R cells, Fluo-8 calcium fluorescence, agonist mode; 0% DMSO, 100% 3 nM vasopressin; 0.25% of 320,000 active; activation, % at 3 µM;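 active = activation above the mean activation of all tested compounds plus 3 SD, per screening run, cut at about 20% in these data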;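 also: signal is peak over basal fluorescence ratio across a 100 second FLIPR read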
OXTR ag = activates the human oxytocin receptor; activation, % at 3 µM; 0.32% of 320,000 active; CHO-OTR cells, Fluo-8 calcium fluorescence; normalized: DMSO 0%, oxytocin 100%;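 active = activation above the mean of all tested compounds plus 3 SD, cutoff set per screening run, cut at about 20% in these data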;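 also: peak over basal fluorescence ratio from a 100 s FLIPR kinetic read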
Target sequence (P30559 whole entry, looked up): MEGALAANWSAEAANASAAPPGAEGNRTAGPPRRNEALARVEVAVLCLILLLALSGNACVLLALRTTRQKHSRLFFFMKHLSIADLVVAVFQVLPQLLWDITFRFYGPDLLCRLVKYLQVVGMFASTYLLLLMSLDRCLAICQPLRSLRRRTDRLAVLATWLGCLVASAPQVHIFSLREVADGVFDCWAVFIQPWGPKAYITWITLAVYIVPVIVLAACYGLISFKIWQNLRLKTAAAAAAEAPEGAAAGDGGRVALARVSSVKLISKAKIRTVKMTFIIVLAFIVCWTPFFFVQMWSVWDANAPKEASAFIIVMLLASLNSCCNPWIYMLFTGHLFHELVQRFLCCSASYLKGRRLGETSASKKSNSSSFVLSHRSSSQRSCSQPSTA
zfTRPN1 agonist = zebrafish TRPN1 (NompC) channel agonism. HEK293 zebrafish TRPN1-YFP, Fluo-8 calcium fluorescence; 100% = response to 87 µM carbachol. activation, % at 3 µM. AID 1424. 0.18% of 220,000 active;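 active = activation above its plate's cutoff, the mean activation of test wells on that plate plus 3 SD, cut at about 19% in these data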
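Assay system: Zebrafish TRPN1-YFP in HEK293 cells | Incubation: Dye loading 1 h at 37 °C, then 30 min room temperature | Measured by: Kinetic Fluo-8 fluorescence, ex 470-495, em 515-575 nm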
OXTR potentiate = potentiates the human oxytocin receptor response; CHO-OTR cells, Fluo-8 calcium fluorescence, potentiator mode; 0% = oxytocin EC15, 100% = EC100; AID 2445; P30559; 0.061% of 320,000 active; activation, % at 3 µM;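 active = activation above that plate's cutoff, the mean activation of tested compounds plus 3 SD, cut at about 6.6% in these data, passing the limit was not always enough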
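Measured by – Fluo-8 calcium dye fluorescence · Test system – human OTR in CHO cells · Dosing – one concentration, 3.0 µM compound · Controls – EC15 oxytocin alone as 0%, 75 nM oxytocin as 100% · Evaluation – normalized max/min fluorescence ratio, % activation · Timing – 6 min pre-incubation, 100 s read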
OXTR agonist cf = confirmation of human oxytocin receptor agonists | CHO-OTR cells, Fluo-8 calcium fluorescence, agonist | activation, % at 3 µM | shares compounds with OXTR ag | 20% of 390 active;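 active = mean activation above about 20% derived from the earlier single-dose screen, limit read from the data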;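 also: peak over minimum fluorescence ratio per well during a 100 second FLIPR read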
V1R ag counter 3x = V1R agonism in triplicate, counter-screen for OXTR agonists; 10% of 390 active; activation, % at 3 µM; AID 434991; CHO-V1R cells, Fluo-8 calcium fluorescence, agonist; shares compounds with OXTR ag;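 active = mean activation over triplicate exceeds the hit threshold set in the earlier primary screen, cut at about 20% in these data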;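 also: peak over basal fluorescence ratio within a 100 second read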
Numbers stand for hits; i = inactive; nt = no result shown. Shown are actives, neighbours in structure and some others; about 0.55% of the full set was active somewhere.

SMILES | TRPML3 agonist | V1aR counter | OXTR ag | zfTRPN1 agonist | OXTR potentiate | OXTR agonist cf | V1R ag counter 3x
Cc1sc2ncnc(N/N=C/c3cccc(O)c3)c2c1C | i | i | i | i | i | nt | nt
Cc1[nH]n(-c2ccc(Cl)cc2)c(=O)c1C=Nc1ccc(S(=O)(=O)N2CCOCC2)cc1 | i | i | 22.1 | i | i | i | i
CN1C(=O)c2ccc(N3CCCC3)cc2C1=O | i | i | i | i | i | nt | nt
N#C/C(=C/c1ccccc1)C(=O)NCc1ccccc1 | i | i | i | i | i | nt | nt
Oc1ccc(C[C@@H]2CNCCN2CCC23CC4CC(CC(C4)C2)C3)cc1 | nt | i | 20.4 | nt | i | i | i
Cn1cc(CN2CCCC(C(=O)Nc3cccc(-c4cc5ccccc5[nH]4)c3)C2)cn1 (stereo not drawn) | nt | i | i | nt | i | nt | nt
Cc1ccc(C)c(-n2ccnc2SCC(=O)Nc2cccc(S(=O)(=O)NC3=NCCC3)c2)c1 | nt | i | i | nt | i | nt | nt
Cc1ccc(-c2oc3ccccc3c(=O)c2O)cc1 | i | i | i | i | i | nt | nt
COc1ccc(CC(=O)OC(C)C(=O)Nc2c(C)n(C)n(-c3ccccc3)c2=O)cc1OC (stereo not drawn) | nt | i | i | nt | i | nt | nt
CC1CCN(c2ccc3c(c2)S(=O)(=O)c2cccc(C(=O)NCc4ccc(F)cc4)c2C3=O)CC1 | nt | i | i | nt | i | nt | nt
CC1(c2ccc([N+](=O)[O-])cc2)NC(=O)N(CC(=O)Nc2cccnc2Cl)C1=O (stereo not drawn) | nt | i | 20.7 | nt | i | i | i
O=[N+]([O-])c1ccc(O)c(-c2cc(C(F)(F)F)nc(-c3ccccc3)n2)c1 | nt | i | 25.9 | nt | i | i | i
O=C(Cn1c(NCCO)nc2ccccc21)N1CCN(Cc2ccccc2)CC1 | i | i | i | i | i | nt | nt
c1cc2c(cc1C1CCCCC1)c1c3n2CCCNC3CCC1 (stereo not drawn) | i | i | 26.2 | i | i | i | i
CCOC(=O)/C(C#N)=C/N=c1ccc(C)cn1C | i | i | i | i | i | nt | nt
CCOC(=O)CN1C(=O)NC(C)(c2ccc(OC(F)F)cc2)C1=O (stereo not drawn) | i | i | i | i | i | nt | nt
CC[n+]1c(/C=C/C=C/N(C(C)=O)c2ccccc2)sc2cc(OC)ccc21 | i | i | 29.1 | i | i | 69.0 | 90.5
OC(c1cc(C(F)(F)F)nc2c(Cl)cc(Cl)cc12)C1CCCCN1 (stereo not drawn) | i | i | 23.1 | i | i | i | i
Cc1ccc(C2(C)NC(=O)N(CC(=O)Nc3cccnc3Cl)C2=O)cc1 (stereo not drawn) | i | i | i | i | i | nt | nt
O=C(Nc1cccc(S(=O)(=O)N2CCCC2)c1)c1ccc(Cl)nc1 | nt | i | i | nt | i | nt | nt
Cc1ccc(NS(=O)(=O)c2ccc(C(=O)NCC(c3ccco3)N3CCCCC3)cc2)cc1 (stereo not drawn) | nt | i | 24.3 | nt | i | 23.6 | i
COc1ccc(OC)c(S(=O)(=O)N2CCc3ccccc32)c1 | i | i | i | i | i | nt | nt
CCN1CCN(CC(=O)Nc2ccc(C(C)=O)cc2)CC1 | nt | i | i | nt | i | nt | nt
COc1ccccc1-[n+]1c(C)cc(/C=C2\Sc3ccccc3N2C)cc1C | 11.8 | i | 25.5 | 26.0 | i | 26.0 | 25.6
C=CCNS(=O)(=O)NC(=O)C1=C(N2CCCC2)COC1=O | nt | i | i | nt | i | nt | nt
SMILES | TRPML3 agonist | V1aR counter | OXTR ag | zfTRPN1 agonist | OXTR potentiate | OXTR agonist cf | V1R ag counter 3x
COc1ccc(S(=O)(=O)N(n2c(C)nnc2-n2nc(C)cc2C)S(=O)(=O)c2ccc(OC)cc2)cc1 | i | i | 21.2 | i | i | i | i
COc1cc(/C=N/OCC(=O)Nc2cc(C)on2)ccc1OCc1ccccc1 | i | i | 23.5 | i | i | i | i
CCOc1ccc(S(=O)(=O)Nc2ccc(C(=O)N3CCCC3)cc2)cc1 | nt | i | i | nt | i | nt | nt
CCOC(=O)c1sc(NC(=O)Nc2ccc(Cl)cc2)cc1C | i | i | 20.1 | i | i | i | i
CC(Oc1cccc(Cl)c1)C(=O)Nc1ccc(S(=O)(=O)N(C)C2CCN(C)CC2)cc1 (stereo not drawn) | nt | i | 22.1 | nt | i | i | i
Cc1cc(C)cc(OCC(O)CN2CCC(CN3C(=O)c4cccc5cccc(c45)C3=O)CC2)c1 (stereo not drawn) | nt | i | 24.8 | nt | i | i | i
Clc1ccc2c(c1)C(N1CCNCC1)Cc1ccccc1S2 (stereo not drawn) | i | i | 29.4 | i | i | 20.8 | i
c1ccc(COc2ccc(OCCCNC3CCCC3)cc2)cc1 | i | i | 21.4 | i | i | i | i
CCC1(c2ccc(F)cc2)NC(=O)N(CC(=O)N2c3ccccc3CC2C)C1=O (stereo not drawn) | nt | i | 28.5 | nt | i | i | i
Clc1cccc2c1Sc1ccccc1CC2N1CCNCC1 (stereo not drawn) | i | i | 21.7 | i | i | i | i
CC(=O)c1cccc(NC(=O)CN2C(=O)C(=O)N(Cc3ccco3)C2=O)c1 | nt | i | i | nt | i | nt | nt
CCOC(=O)c1c(CSC(=N)N)n(C)c2cc(Br)c(OC(C)=O)cc12 | i | i | i | i | i | nt | nt
CCCCCC(C)NC(=O)c1cc(S(=O)(=O)N2CCCCC2)ccc1N1CCOCC1 (stereo not drawn) | nt | i | i | nt | i | nt | nt
CC(=O)c1ccccc1NC(=O)COC(=O)c1cc2ccccc2[nH]1 | nt | i | i | nt | i | nt | nt
Cc1[nH]c2ccccc2c1C(=O)CN1C(=O)NC(C)(c2ccc(Cl)cc2Cl)C1=O (stereo not drawn) | i | i | 32.0 | i | i | 28.3 | i
Cc1ccc(-c2nn(-c3ccccc3)cc2CSC(=N)N)cc1 | i | i | 23.7 | i | i | i | i
CSc1ccc2c(c1)N(CCC1CCCCN1C)c1ccccc1S2 (stereo not drawn) | i | i | 23.6 | i | i | i | i
COCCn1c(SCC(=O)NC(=O)NC2CCCC2)nc2ccccc2c1=O | nt | i | i | nt | i | nt | nt
Cc1c(NC(=O)C(C)OC(=O)/C=C/c2ccc(OC(F)F)cc2)c(=O)n(-c2ccccc2)n1C (stereo not drawn) | nt | i | i | nt | i | nt | nt
CC(=O)c1ccc(NC(=O)CN2CCCCCC2)cc1 | nt | i | 21.4 | nt | i | i | i
CCCC(=O)c1ccc(N2CCN(C(=O)c3ccccc3Br)CC2)c(F)c1 | i | i | 19.6 | i | i | i | i
Cc1ccc(Cl)cc1N1CCN(CC(=O)Nc2ccc(CN3CCCCC3)cc2)CC1 | i | i | 28.1 | i | i | i | i
N#C/C(=C\c1ccc(N2CCCCC2)o1)C(N)=O | i | i | i | i | i | nt | nt

Bioassay records: PubChem, The Scripps Research Institute Molecular Screening Center
